Screening data deposited in PubChem by several laboratories.
Sampled rows, rich in hits. Any-hit rate of the full collection: about 10%.
PMI act satM6P: human PMI activators, high substrate, primary screen, biochemical, fluorescence intensity, near-saturating mannose 6-phosphate | Mannose-6-phosphate isomerase (Homo sapiens), P34949 | coupled PMI enzyme assay, resazurin fluorescence, 20 min; active compounds read high; 1 = untreated enzyme, 0 = substrate-free blank | activation factor at 20 µM | actives 0.34% (n = 190,000);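 active = activation factor of 2 or more at 20 µM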
Target sequence (P34949 whole entry, looked up): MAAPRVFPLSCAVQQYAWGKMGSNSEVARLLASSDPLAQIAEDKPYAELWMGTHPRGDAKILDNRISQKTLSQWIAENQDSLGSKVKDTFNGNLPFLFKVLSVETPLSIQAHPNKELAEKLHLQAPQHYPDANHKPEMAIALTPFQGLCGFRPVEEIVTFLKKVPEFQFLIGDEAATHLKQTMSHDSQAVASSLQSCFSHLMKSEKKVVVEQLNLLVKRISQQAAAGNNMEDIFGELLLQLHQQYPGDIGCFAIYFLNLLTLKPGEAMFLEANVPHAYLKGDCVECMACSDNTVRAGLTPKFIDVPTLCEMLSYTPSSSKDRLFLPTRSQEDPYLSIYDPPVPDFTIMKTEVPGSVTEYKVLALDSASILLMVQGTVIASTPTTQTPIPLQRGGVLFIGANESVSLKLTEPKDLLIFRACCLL
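Test system: human PMI in coupled enzyme assay; Input: PMI at 15 ng/mL final; Medium: HEPES buffer, pH 7.4; Schedule: 20 min incubation at room temperature; Technique: resorufin fluorescence at Ex 544/Em 590 nm; Compound: 20 µM single dose; Probe or stimulus: Near-saturating mannose-6-phosphate, 1.0 mM.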
WT yeast gro inh: growth inhibition of WT strain, primary screen, mitochondrial fusion inhibitor project, WT and mutant strains, chemical genetic; inhibition, % at 10 µM; mitochondrial fusion phenotypic screen; actives 2.1% (n = 190,000); in the data active = inhibition above about 58%; tested in S. cerevisiae
L major viab: Leishmania major promastigote growth inhibition, primary screen | Leishmania major promastigotes, resazurin fluorescence viability | inhibition, % at 10 µM | actives 9% (n = 200,000); in the data active = inhibition above about 50%;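 also: promastigotes grown with compound for 44 hours at 28 °C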
Diaphorase act: compounds boosting diaphorase resazurin reduction – biochemical, uHTS, resorufin fluorescence, counter-screen for diaphorase-coupled primary assays, primary screen. activation factor at 20 µM. actives 0.005% (n = 190,000). Diaphorase/resazurin coupled assay, 16 min; active compounds read high; 1 = vehicle wells, 0 = NADH-free wells;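 active = diaphorase activity raised at least twofold by the compound at 20 µM; inactive = activation factor below 2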
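System – purified diaphorase enzyme from Clostridium kluyveri · Input – enzyme 0.07 U/mL final · Also added – final NADH 0.114 mM, resazurin 0.1 mM · Measured by – fluorescence of resorufin, 544 nm excitation, 590 nm emission · Timing – 16 min enzyme reaction, ambient temperature · Measure – resorufin increase flagging diaphorase activators or reducers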
PMI activator: activators of human PMI, primary screen, biochemical, fluorescence intensity, near-Km mannose 6-phosphate. activation factor at 20 µM. purified human PMI, coupled resazurin fluorescence, 20 min; active compounds read high; 1 = vehicle control, 0 substrate-free wells. actives 0.005% (n = 190,000);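 active = activation factor of 2 or more at 20 µM, relative to plate controls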
An asterisk follows results filed as active.

SMILES | PMI act satM6P | WT yeast gro inh | L major viab | Diaphorase act | PMI activator
CC(C)CN1CCN(Cc2cccn2-c2ccc(Cl)cn2)CC1CCO (stereo not drawn) | 0.9 | -8 | 11 | 1 | 0.9
CC1CCc2c(C(=O)OCC(=O)Nc3cccc(S(=O)(=O)N4CCCCCC4)c3)csc2C1 (stereo not drawn) | 0.8 | 1 | 83* | 0.8 | 0.9
Clc1ccc(OCCCn2ccnc2)c(Br)c1 | 1 | 48 | 95* | 0.9 | 1.1
Cc1c(Cl)cccc1NC(=O)Nc1ccccc1C(N)=O | 1.1 | 10 | -5 | 0.8 | 1
Cc1cccc(N2CCN(C(=O)C34CC5CC(CC(C5)C3)C4)CC2)c1C | 1 | 88* | 7 | 0.9 | 0.9
Cc1ccc2nc3sc(C(=O)NCc4ccco4)c(N)c3cc2c1 | 0.9 | 11 | 0 | 0.6 | 1
COc1cc2nc(SCc3c(C)noc3C)n(CCC3=CCCCC3)c(=O)c2cc1OC | 0.9 | 10 | 62* | 0.8 | 0.9
O=C(NCc1ccccc1)Nc1cccn(Cc2ccc(F)cc2)c1=O | 0.9 | -14 | 3 | 0.9 | 0.9
Cc1ccc2nc(-c3ccccc3)c(CN3CCN(c4ccccc4F)CC3)n2c1 | 1 | 83* | 80* | 0.9 | 1
Cc1cc(C(=O)N/N=C2\CC(=O)c3ccccc32)c(C)n1-c1ccccc1 | 0.6 | 3 | 98* | 0.8 | 1.1
CCCCCCCCCc1nc2sc3c(c2c(=O)n1NC(=O)c1ccccc1[N+](=O)[O-])CC(C)(C)OC3 | 0.9 | 71* | 34 | 0.8 | 0.9
Oc1c(CN2CCN(c3ccccn3)CC2)cc(Cl)c2cccnc12 | 0.4 | 11 | 100* | 0.5 | 0.5
COc1cc(CNCc2cccs2)ccc1OCC(=O)NC(C)(C)C | 1.1 | -1 | 89* | 1 | 1
CCC(=O)N(C1=C(NC)C(=O)c2ccccc2C1=O)C(C)C | 0.4 | -4 | 39 | 0.8 | 0.9
O=C(CN1CCOCC1)Nc1ncc(Cc2cccc(Cl)c2)s1 | 1 | -5 | -2 | 0.9 | 1.1
COc1ccccc1NC(=S)NCc1ccc2c(c1)OCO2 | 0.9 | -1 | -1 | 0.8 | 0.9
CC1CCN(CCOCCOc2ccccc2-c2ccccc2)CC1 | 1 | 4 | 83* | 1 | 1.1
CCN(CC)c1ccc(C(=O)N/N=C(\C)c2ccc(O)cc2)cc1 | 1 | -4 | 29 | 0.9 | 0.9
O=C(NC(NC(=S)Nc1ccc(Cl)cc1Cl)C(Cl)(Cl)Cl)c1cccc([N+](=O)[O-])c1 (stereo not drawn) | 0.9 | -18 | 100* | 0.9 | 0.8
CC1CCN(c2nc(CN3CCCCC3)nc3scc(-c4ccccc4)c23)CC1 | 1 | 68* | 91* | 0.9 | 1
c1ccc(Nc2nc(-c3cccs3)cs2)nc1 | 0.9 | 39 | 8 | 0.8 | 0.9
O=C1/C(=C\c2ccc3ccccc3c2)CCCc2ccccc21 | 0.9 | 49 | 11 | 0.9 | 0.9
CC(C)(C)NC(=O)C(c1ccc(F)cc1)N(Cc1ccco1)C(=O)c1csnn1 (stereo not drawn) | 1 | 12 | 3 | 0.9 | 1
CCn1c(CNC(=O)COc2ccc(C(C)C)cc2)nnc1SCC(=O)Nc1ccccc1F | 1.1 | 6 | -1 | 0.9 | 1
CCCCN(CC)CCCNC(=O)C1CCN(c2ncnc3c2sc2cccc(F)c23)CC1 | 0.9 | -12 | 100* | 0.9 | 0.9
SMILES | PMI act satM6P | WT yeast gro inh | L major viab | Diaphorase act | PMI activator
O=C(CSc1nc2c(sc3ccccc32)c(=O)n1CCO)NCc1ccco1 | 1 | 1 | -3 | 0.9 | 1
Cc1ccc(C(C)C)c(OCCCNCc2cccnc2)c1 | 1.1 | 9 | 87* | 1.2 | 1.3
COC(=O)c1sc(S(=O)(=O)NCCC(=O)O)c(C(=O)OC)c1C | 0.9 | -13 | -4 | 0.9 | 0.9
Cc1nn(-c2ccccc2)c(N2CCCC2)c1/C=N/NC(=O)c1cccc(S(=O)(=O)Nc2ccc(Cl)cc2)c1 | 1 | -25 | 52* | 0.9 | 0.9
O=C(N/N=C/c1ccc2c(c1)OCO2)c1cc(-c2ccncc2)nc2ccccc12 | 0.9 | -9 | 46 | 0.8 | 0.8
Cc1ccccc1C(=O)N/N=C/c1ccc([N+](=O)[O-])s1 | 0.9 | 12 | 100* | 1 | 1
COc1ccc(C2c3c(ncn(CCN4CCOCC4)c3=N)Oc3ccc4ccccc4c32)cc1 (stereo not drawn) | 1 | 6 | 100* | 0.9 | 1
Cc1ccc2[nH]c(=O)c(CN(CCCN(C)C)C(=S)NCCc3ccccc3)cc2c1 | 1 | -6 | 76* | 0.9 | 1
Cc1ccc(CNC(=O)Cn2cc(C(F)(F)F)ccc2=O)cc1 | 1.1 | 10 | -4 | 1.1 | 1.1
CCCCCCOc1ccc(N2C(=O)CC(SC(=NCC)NCC)C2=O)cc1 (stereo not drawn) | 1.1 | -6 | 1 | 1 | 1.1
COc1ccc(OCC(O)Cn2c(=N)n(Cc3ccccc3)c3ccccc32)cc1 (stereo not drawn) | 1 | -1 | 101* | 1 | 1
O=C(CCSc1ccccn1)c1ccccc1 | 1.3 | 10 | 77* | 1 | 1.1
CCOC(=O)C[N+](CC)(CC)CC#Cc1ccccc1 | 1.1 | -11 | -5 | 0.9 | 1
CCCOC(=O)c1c(-c2ccc(C)cc2C)csc1NC(=O)C1C2CCC(O2)C1C(=O)O (stereo not drawn) | 0.8 | -1 | -3 | 0.9 | 1
CN1CCN(C(=O)c2ccc3ccccc3c2)CC1 | 0.9 | -18 | 87* | 0.8 | 1
CCOC(=O)C1(CCc2ccccc2)CCN(C(=O)c2cnc(C)cn2)CC1 | 1.1 | -5 | -8 | 1 | 1
CC(=O)Cc1nsc(NC(=O)c2ccc(-c3cc(Cl)ccc3Cl)o2)n1 | 1 | 71* | -4 | 0.9 | 1
